ABHD5 PLIN5 PPI: inhibitors of human ABHD5-perilipin-5 interaction; Q00G26+Q8WTS1; inhibition, % at 4 µM; AID 602281; actives 0.78% (n = 360,000); Split G. princeps luciferase complementation, luminescence, 4 h;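 active = inhibition above the mean inhibition across every tested compound plus 3 SD, cut at about 22% in these data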;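 also: 0% = DMSO only wells and the 100% control is not disclosed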
Rpn11 block: Rpn11 (human) deubiquitinase inhibition | human 26S proteasome, Ub4-pepOG fluorescence polarization; 20S core pre-blocked with epoxomicin | inhibition, % at 20 µM | AID 588493 | actives 0.59% (n = 360,000) | O00487;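 active = inhibition at 20 µM, scaled to each plate's controls, above about 33%, limit read from the data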
Target sequence (O00487 whole entry, looked up): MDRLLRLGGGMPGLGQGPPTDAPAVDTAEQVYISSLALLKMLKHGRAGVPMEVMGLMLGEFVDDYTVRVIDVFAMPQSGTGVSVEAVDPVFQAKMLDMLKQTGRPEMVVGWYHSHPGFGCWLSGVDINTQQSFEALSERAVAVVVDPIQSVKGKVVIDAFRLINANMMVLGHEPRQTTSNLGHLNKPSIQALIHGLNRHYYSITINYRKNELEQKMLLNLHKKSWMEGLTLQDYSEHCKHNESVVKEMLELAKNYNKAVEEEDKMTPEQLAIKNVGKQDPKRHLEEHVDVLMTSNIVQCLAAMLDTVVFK
Rin1 Abl inh: blocks binding of human Rin1 to Abl | P00519+Q13671 | TR-FRET Rin1/Abl binding, biochemical | inhibition, % at 7.35 µM | actives 0.4% (n = 360,000); in the data active = inhibition above about 5%, passing the limit was not always enough
NadD block: NadD (S. aureus) enzyme inhibition; purified NadD enzyme, colorimetric absorbance read-out; inhibition, % at 20 µM; actives 0.78% (n = 360,000); AID 602399; in the data active = inhibition above about 26%
Xi reactivation: X-chromosome reactivation activator; XiGFP mouse fibroblasts, % GFP-positive cells imaging, 3 d; cells co-treated with 5-aza-dC sensitizer; scaled so ellipticine positive control = 100%; activation, % at 7.58 µM; actives 0.055% (n = 360,000);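 active = mean normalized replicate activation at least 10% and every replicate at or above 10%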;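 also: 0% = median of on-plate neutral control wells and 100% = ellipticine 6 µM median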
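System: 68-5-11 XiGFP fibroblast line | Buffer or medium: DMEM containing 5-aza-dC | Compound: Single point | Times: Compounds 3 days, fix/stain 15 min at room temperature | Benchmarks: Positive control ellipticine, 6 µM final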
Rin1-Abl confirm: confirmation of inhibitors of human Rin1-Abl interaction. AID 602124. inhibition, % at 7.35 µM. actives 49% (n = 1,300). shares compounds with Rin1 Abl inh. TR-FRET Rin1-Abl binding, purified proteins
GFP quench: GFP fluorescence interference artifact. shares compounds with Rin1 Abl inh. inhibitors/quenchers counterscreen. inhibition, % at 6.75 µM. actives 8.5% (n = 1,300);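 also: ABL1-eGFP fusion protein alone without its partner RIN1-SBP; 0% = protein with vehicle and 100% = wells lacking protein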
GFP quench dose: counter-screen for Rin1-Abl inhibitors: GFP quenchers, dose response; IC50, µM; shares compounds with Rin1 Abl inh; AID 602182; GFP fluorescence interference/quenching counterscreen; 230 tested, under 10 active; call rule not given here;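 also: ABL1-eGFP fusion protein alone without its RIN1 binding partner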
Starred values were filed as active, the others as inactive; · = no result given; ! = not confirmed by another sample. Only some compounds are listed: those with a hit (about 1.9% of all), similar ones and a draw of the others. Rule as the data show it, unless noted: active = inhibition above about 6.5%; inactive = the rest.

SMILES	ABHD5 PLIN5 PPI	Rpn11 block	Rin1 Abl inh	NadD block	Xi reactivation	Rin1-Abl confirm	GFP quench	others
CC1=NN(c2ccc(C(=O)O)cc2)C(=O)/C1=C\c1ccc(OC(=O)c2cccs2)cc1	-16	6	11*	11	0	-1	-1
CO[C@H]1CN(C)C(=O)c2ccc(NC(C)=O)cc2OC[C@H](C)N(Cc2ccccc2F)C[C@@H]1C	·	·	·	·	0	·	·
C[C@@H]1CN([C@@H](C)CO)C(=O)Cc2cc(NC(=O)Cc3cn(C)c4ccccc34)ccc2O[C@@H]1CN(C)C(=O)Nc1ccc2c(c1)OCO2	·	·	·	·	-1	·	·
CCOC(=O)c1c(NC(=O)CN(C)C2CCN(C)CC2)sc(C(=O)Nc2ccccc2)c1C	6	10	7.6*	7	0	-1	-1
CC1=NN(c2ccccc2)C(=O)/C1=C/c1ccc(Cl)cc1	-12	16	12*	18	0	0	2
Cc1ccccc1OCC(=O)NCCNC(=O)c1ccccn1	5	-7	15*	-3	0	-1	1
CN(CCc1ccccc1)C(=O)c1ccc(NC(=O)Cc2ccc(NC(=O)C3CCN(C(=O)C4CC4)CC3)cc2)cc1	8	-2	13*	2	0	15*	-4
CCC1CCCCN1CCCNC(=O)c1ccc2c(c1)c(C)c(C)n2CC (stereo not drawn)	12	10	15*	-1	0	-4	2
CCCN1[C@@H]2c3ccc(-c4ccc(F)cc4)c(=O)n3C[C@H]1[C@H](CO)[C@H]2C(=O)NCC	·	·	·	·	0	·	·
Cc1cccn2c(=O)c3cc(C#N)c(=NC(=O)c4cccs4)n(CC(C)C)c3nc12	-5	38	-2	14	0	·	·
CC[C@]12c3[nH]c4ccc(OC)cc4c3CCN1C(=O)C(CC(=O)NC/C=C(\C)CCC=C(C)C)C[C@@H]2C(=O)N1CCN(C(=O)c2ccco2)CC1 (stereo partly drawn)	0	5	11*	0	0	5	1
Cc1cc(C)c(S(=O)(=O)NCCSCc2ccco2)c(C)c1	13	-3	8.5*	2	0	-1	0
C#CCOC(=O)CCCC(=O)NCCCCCCCC	11	-7	6.6*	3	0	0	0
Cc1nc2ccc(NC(=O)c3ccc(Cl)c([N+](=O)[O-])c3)cc2s1	0	-4	-1	-2	0	·	·
O=C(NCC[C@@H]1CC[C@H](NS(=O)(=O)c2ccc(F)cc2)[C@H](CO)O1)c1ccccc1F	·	·	·	·	0	·	·
O=c1nccc(N/N=C/c2ccccc2)[nH]1	8	8	8.8*	-3	0	20*	-2	GFP quench dose=>68
COc1ccc(CNCc2ccncc2)c(OC)c1	5	2	1	-3	0	·	·
CN(C)CCn1c(=O)n(Cc2ccco2)c(=O)c2c3c(sc21)CCCCC3	16	-1	3	-5	·	·	·
O=C(COC(=O)c1cccnc1)Nc1ccc(F)cc1	4	8	5.7*	-3	·	-2	0
Cc1nc(CN2CCCCC2)cc(=O)[nH]1	1	-4	9.8*	4	0	1	-3
O=C(C[C@@H]1CC[C@H]2[C@@H](COC[C@H](O)CN2Cc2ccc(Cl)cc2)O1)NCc1cccc(F)c1	·	·	·	·	0	·	·
CC(C)C[C@H]1CN([C@@H](Cc2ccccc2)CN2CCC[C@@H]2CN2C(=O)C(=O)NC[C@@H]2Cc2ccc(O)cc2)C(=O)C(=O)N1CC1CCCCC1	5	-10	3	12	0	·	·
Cc1nc2ccccc2n1CC(=O)c1ccc(O)c(O)c1	3	-19	33*	6	0	21*	6.6*
COc1ccccc1NC(=O)N1CC(=O)N2[C@@H](CO)[C@H](c3ccc(C#CCC(C)C)cc3)[C@@H]2C1	·	·	·	·	0	·	·
CCOC(=O)c1ccc(NC(=O)COc2ccccc2CNCCO)cc1	10	2	13*	-5	0	23*	-1	GFP quench dose=>68
SMILES	ABHD5 PLIN5 PPI	Rpn11 block	Rin1 Abl inh	NadD block	Xi reactivation	Rin1-Abl confirm	GFP quench	others
COc1ccc2c3c([nH]c2c1)[C@@H](CO)N(C)CC31CN(C(=O)c2cccnc2)C1	·	·	·	·	1	·	·
Cc1ccc(N=C2NC(=O)C(CC(=O)NCc3ccccc3)S2)cc1C (stereo not drawn)	0	7	8.9*	-3	0	0	1
COc1ccc(S(=O)(=O)Nc2ccc3c(c2)C(=O)N([C@@H](C)CO)C[C@@H](C)[C@H](CN(C)S(=O)(=O)c2c(C)noc2C)OCCCC[C@H](C)O3)cc1	·	·	·	·	0	·	·
CCOC(=O)C1CCN(Cc2oc(CO)cc(=O)c2O)CC1	2	1	14*	2	·	-1	0
O=C(O)/C=C/C(=O)Nc1ccc(-n2ccc(C(F)(F)F)n2)cc1	3	3	6.4*	1	0	0	1
COc1ccc(N(C(=O)c2snc(C(N)=O)c2N)C(C(=O)NCc2ccccc2)c2ccc(F)cc2)c(OC)c1 (stereo not drawn)	-17	-5	9.9*	11	0	11*	-3
Cc1[nH][nH]c(=O)c1C(c1c(C)[nH][nH]c1=O)c1cn(Cc2ccc(F)cc2)c2ccccc12	-30	2	2	12	·	·	·
O=C(Nc1ccc(Cl)cc1)NC1CCCC1Cc1ccco1 (stereo not drawn)	49*	2	8.4*	0	·	-2	3
Cc1ccc2nc(-c3ccco3)c(Cc3ccccc3C(F)(F)F)n2c1	·	·	·	·	0	·	·
O=C(C=Cc1ccccc1)c1cc(Br)ccc1O	17	4	2	-5	0	·	·
CCOc1ccc(C(C(=O)NCC2CCCO2)N(C(=O)c2snc(C(N)=O)c2N)c2ccccc2F)cc1 (stereo not drawn)	0	6	8.5*	2	0	11*	0
CC(=O)c1ccc(N(C(=O)c2csnn2)C(C(=O)NC2CCCC2)c2ccccc2)cc1 (stereo not drawn)	-7	1	11*	-5	0	2	0
COc1cccc(/C=C2/SC(=S)N(CCCC(=O)Nc3ccc(O)cc3)C2=O)c1	11	-5	-1	3	0	·	·
O=c1c(-c2cccs2)nc2ccccc2n1C(CCc1ccccc1)c1nc2ccccc2[nH]1 (stereo not drawn)	4	·	·	·	0	·	·
CC(C)NC(=O)Nc1ccc2c(c1)CC(=O)N([C@@H](C)CO)C[C@@H](C)[C@H](CN(C)C(=O)Nc1ccc3c(c1)OCO3)O2	·	·	·	·	0	·	·
Cc1ccc(Nc2nc3ccccc3s2)c(C)c1	-16	-6	6.9*	-4	0	0	0

Screens (PubChem BioAssay)
